This is an account of results in ChEMBL document CHEMBL1255570, “Click-chemistry-derived triazole ligands of arginine-glycine-aspartate (RGD) integrins with a broad capacity to inhibit adhesion of melanoma cells and both in vitro and in vivo angiogenesis” (J Med Chem, 2010).

The IC50 is the midpoint of a concentration-inhibition curve. Read a high IC50 as weaker potency.

One assay deals with Integrin alpha-V/beta-3 (Homo sapiens, UniProt P05106+P06756). Put plainly: Displacement of [125I]echistatin from human integrin alphaVbeta3. In kind it is protein-complex assay. In short, it runs like this: (§1)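 Solid-phase competition binding to αvβ3 and αvβ5 purified from human placenta. Receptors coated overnight at 4 °C (αvβ3 at 500 ng/mL, αvβ5 at 1000 ng/mL) in Tris pH 7.4 buffer with Ca2+, Mg2+ and Mn2+, then blocked with 1% BSA. [125I]echistatin used at 0.05 nM (αvβ3) or 0.1 nM (αvβ5) against test compound from 100 μM to 0.01 nM. Incubation 3 h at room temperature, in triplicate. Nonspecific binding defined with 1 μM unlabeled echistatin. IC50 taken as 50% inhibition of radioligand binding.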

The next assay has as its target Integrin alpha-V/beta-5 (Homo sapiens, UniProt P06756+P18084). As to the kind of experiment: Displacement of [125I]echistatin from human integrin alphaVbeta5. Type of assay: protein-complex assay. Summed up:
as §1

Sequence of Integrin alpha-V/beta-3 (P05106 27-788 limits assumed): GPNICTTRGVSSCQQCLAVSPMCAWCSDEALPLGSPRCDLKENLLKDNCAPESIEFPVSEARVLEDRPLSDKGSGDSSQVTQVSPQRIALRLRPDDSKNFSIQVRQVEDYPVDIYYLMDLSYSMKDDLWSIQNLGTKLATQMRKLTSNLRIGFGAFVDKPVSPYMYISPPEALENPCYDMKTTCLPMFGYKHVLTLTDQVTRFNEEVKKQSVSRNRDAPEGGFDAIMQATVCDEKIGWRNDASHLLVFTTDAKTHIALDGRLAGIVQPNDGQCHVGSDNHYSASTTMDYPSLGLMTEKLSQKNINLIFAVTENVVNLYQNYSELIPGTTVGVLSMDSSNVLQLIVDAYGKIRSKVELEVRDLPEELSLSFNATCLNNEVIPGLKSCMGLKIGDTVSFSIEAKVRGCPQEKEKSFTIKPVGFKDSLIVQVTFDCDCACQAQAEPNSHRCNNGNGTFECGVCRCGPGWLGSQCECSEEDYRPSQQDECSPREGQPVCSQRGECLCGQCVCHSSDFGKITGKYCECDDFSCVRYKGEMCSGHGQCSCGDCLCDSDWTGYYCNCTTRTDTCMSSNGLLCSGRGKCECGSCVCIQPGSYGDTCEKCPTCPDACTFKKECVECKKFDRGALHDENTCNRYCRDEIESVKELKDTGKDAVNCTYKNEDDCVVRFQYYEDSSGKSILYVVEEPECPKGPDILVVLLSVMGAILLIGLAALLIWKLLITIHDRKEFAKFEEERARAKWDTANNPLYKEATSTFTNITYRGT
Sequence of Integrin alpha-V/beta-3 (P06756 31-889 limits assumed): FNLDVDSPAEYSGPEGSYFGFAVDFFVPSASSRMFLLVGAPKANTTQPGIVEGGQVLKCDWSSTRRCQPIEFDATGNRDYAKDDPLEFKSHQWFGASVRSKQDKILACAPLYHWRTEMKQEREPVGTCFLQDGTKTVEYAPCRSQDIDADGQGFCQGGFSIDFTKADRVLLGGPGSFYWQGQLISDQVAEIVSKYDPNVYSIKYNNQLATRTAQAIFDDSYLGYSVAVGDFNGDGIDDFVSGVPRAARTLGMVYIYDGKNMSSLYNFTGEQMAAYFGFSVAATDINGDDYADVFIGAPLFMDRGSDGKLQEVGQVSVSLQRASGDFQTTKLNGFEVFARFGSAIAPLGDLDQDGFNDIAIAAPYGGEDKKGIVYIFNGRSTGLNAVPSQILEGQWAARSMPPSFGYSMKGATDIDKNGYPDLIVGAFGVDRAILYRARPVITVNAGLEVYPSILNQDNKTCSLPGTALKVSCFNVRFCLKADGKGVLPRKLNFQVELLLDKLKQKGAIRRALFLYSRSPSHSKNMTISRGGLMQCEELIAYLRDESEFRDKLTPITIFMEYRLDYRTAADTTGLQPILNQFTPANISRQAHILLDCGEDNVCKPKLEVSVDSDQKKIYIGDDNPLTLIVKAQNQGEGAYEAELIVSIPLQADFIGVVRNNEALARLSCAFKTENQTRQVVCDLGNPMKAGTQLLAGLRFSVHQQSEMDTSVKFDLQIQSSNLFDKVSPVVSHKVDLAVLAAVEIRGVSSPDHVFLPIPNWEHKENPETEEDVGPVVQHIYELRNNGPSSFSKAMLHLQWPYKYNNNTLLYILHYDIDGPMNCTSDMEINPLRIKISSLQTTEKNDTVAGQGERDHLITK
Sequence of Integrin alpha-V/beta-3 (P06756 891-1048 limits assumed): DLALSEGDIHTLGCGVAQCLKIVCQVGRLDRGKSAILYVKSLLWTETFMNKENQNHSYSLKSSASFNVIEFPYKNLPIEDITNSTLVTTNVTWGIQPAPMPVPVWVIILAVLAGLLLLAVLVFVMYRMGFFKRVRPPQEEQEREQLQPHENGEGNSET
Sequence of Integrin alpha-V/beta-5 (P06756 31-889 limits assumed): as the sequence (P06756 31-889 limits assumed) above
Sequence of Integrin alpha-V/beta-5 (P06756 891-1048 limits assumed): as the sequence (P06756 891-1048 limits assumed) above
Sequence of Integrin alpha-V/beta-5 (P18084 24-799 limits assumed): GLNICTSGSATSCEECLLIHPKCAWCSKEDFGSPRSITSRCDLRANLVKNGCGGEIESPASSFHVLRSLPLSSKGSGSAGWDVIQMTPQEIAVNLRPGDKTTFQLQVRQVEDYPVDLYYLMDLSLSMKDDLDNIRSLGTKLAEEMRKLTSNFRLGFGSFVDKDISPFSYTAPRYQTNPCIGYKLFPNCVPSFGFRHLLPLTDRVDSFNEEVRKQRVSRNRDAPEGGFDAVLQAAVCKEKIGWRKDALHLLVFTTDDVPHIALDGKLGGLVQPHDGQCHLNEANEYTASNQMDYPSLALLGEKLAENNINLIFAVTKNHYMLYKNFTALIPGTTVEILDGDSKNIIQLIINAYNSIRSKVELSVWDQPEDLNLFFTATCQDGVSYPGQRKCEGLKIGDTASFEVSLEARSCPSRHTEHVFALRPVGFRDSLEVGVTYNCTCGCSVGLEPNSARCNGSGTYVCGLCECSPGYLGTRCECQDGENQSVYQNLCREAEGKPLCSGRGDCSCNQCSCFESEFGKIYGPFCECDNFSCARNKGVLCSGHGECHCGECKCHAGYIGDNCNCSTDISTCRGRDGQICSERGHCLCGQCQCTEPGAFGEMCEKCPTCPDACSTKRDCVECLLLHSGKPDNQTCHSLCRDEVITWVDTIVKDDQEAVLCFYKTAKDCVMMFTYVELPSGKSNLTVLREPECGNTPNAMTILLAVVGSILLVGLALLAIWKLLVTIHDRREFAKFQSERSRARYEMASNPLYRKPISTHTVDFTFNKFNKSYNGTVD

In the case of `N=C(N)NCCc1cn(CC(=O)N(CC(=O)O)c2ccccc2)nn1`, the IC50 on Integrin alpha-V/beta-3 and on Integrin alpha-V/beta-5 was greater than 10 µM throughout.

For `N=C(N)N1CCN(CCc2cn(CC(=O)N(CC(=O)O)c3ccccc3)nn2)CC1`, the IC50 on Integrin alpha-V/beta-3 and on Integrin alpha-V/beta-5 was greater than 10 µM each time.

Consider `NC(N)=NCc1cn(CC(=O)N(CC(=O)O)c2ccccc2)nn1`, for which the IC50 at Integrin alpha-V/beta-3 and at Integrin alpha-V/beta-5 was greater than 10 µM in each case.

Take `NC(N)=NCCCc1cn(CC(=O)N(CC(=O)O)c2ccccc2)nn1`: the IC50 on Integrin alpha-V/beta-3 and on Integrin alpha-V/beta-5 was greater than 10 µM in each case.
